Assay [1] in a line: Binding affinity to synthetic telomere 23 parallel G-quadruplex DNA assessed as change in melting temperature at 4 mol equiv in presence of 100 mM KCl buffer by circular dichroism spectroscopic analysis. In a few lines:
(§1)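 CD melting, 20-100 °C at 1 °C/min, signal at 264 (parallel), 290 (antiparallel) or 280 nm (duplex). G4 DNA 10 µM or duplex 15 µM, folded by heating at 90 °C 5 min and slow cooling, in 10 mM potassium phosphate (c-kit1, Tel23, Tel26) or lithium phosphate (Tel23-p, ds12) pH 7.0 with 100 mM KCl. Ligand 4 equiv; Tm by curve fit, ΔTm vs DNA alone; duplicate average.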
(In general: Circular dichroism is the unequal absorption of left and right circularly polarised light.)

Assay [2] can be described thus: Effect on synthetic telomere 23 G-quadruplex DNA topology at 4 mol equiv by circular dichroism spectroscopic analysis. An outline of the steps:
(§2)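 CD spectra at 20 °C, 230-360 nm, 3 scans averaged, baseline subtracted; 10 µM G4 or 15 µM duplex in potassium- or lithium-phosphate pH 7.0 buffers with 100 mM KCl (c-kit2, c-myc: 5 mM potassium phosphate, 20 mM KCl); ligand 4 molar equiv added to folded DNA from 6 mM DMSO stock.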

A short description of assay [3]: Binding affinity to synthetic telomere 23 G-quadruplex DNA assessed as change in melting temperature at 4 mol equiv in presence of 100 mM KCl buffer by circular dichroism spectroscopic analysis. In a few lines: as §1
Assay [4] can be described thus: Effect on synthetic self-complementary DNA 12-mer duplex topology at 4 mol equiv in presence of K+ ions by circular dichroism spectroscopic analysis. In a few lines: as §2
Assay [5] can be described thus: Effect on synthetic c-KIT2 G-quadruplex DNA topology at 4 mol equiv by circular dichroism spectroscopic analysis. An outline of the steps:
as §2

The species named for assay [6] is Homo sapiens. In words: Binding affinity to human 5'-FAM/3'-TAMRA labeled telomere 21 G-quadruplex DNA assessed as increase in melting temperature by FRET assay. An outline of the steps:
(§3)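 FRET melting screen in 60 mM potassium cacodylate pH 7.4, labelled probe 400 nM annealed at 85 °C for 10 min; ligands at various concentrations up to 20 µM, diluted from 10 mM DMSO stock via 10 mM HCl. Excitation 450-495 nm, emission 515-545 nm, 30-100 °C in 0.5 °C steps with 30 s hold; ΔTm by curve fitting, triplicate.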

The nature of assay [7]: Effect on synthetic c-MYC G-quadruplex DNA topology at 4 mol equiv by circular dichroism spectroscopic analysis. In a few lines:
as §2

Assay [8] in a line: Effect on synthetic c-KIT1 G-quadruplex DNA topology at 4 mol equiv by circular dichroism spectroscopic analysis. An outline of the steps:
as §2

A short description of assay [9]: Effect on synthetic telomere 26 G-quadruplex DNA topology at 4 mol equiv by circular dichroism spectroscopic analysis. An outline of the steps:
as §2

Assay [10] can be described thus: Binding affinity to synthetic self-complementary DNA 12-mer duplex assessed as change in melting temperature at 4 mol equiv in presence of 100 mM KCl buffer by circular dichroism spectroscopic analysis. An outline of the steps: as §1
Assay [11] can be described thus: Binding affinity to synthetic c-KIT1 G-quadruplex DNA assessed as change in melting temperature at 4 mol equiv in presence of 100 mM KCl buffer by circular dichroism spectroscopic analysis. In a few lines: as §1
The nature of assay [12]: Binding affinity to synthetic c-MYC G-quadruplex DNA assessed as change in melting temperature at 4 mol equiv in presence of 20 mM KCl buffer by circular dichroism spectroscopic analysis.
Assay [13] can be described thus: Binding affinity to synthetic telomere 26 G-quadruplex DNA assessed as change in melting temperature at 4 mol equiv in presence of 100 mM KCl buffer by circular dichroism spectroscopic analysis. In a few lines:
as §1

Assay [14] can be described thus: Binding affinity to synthetic c-KIT2 G-quadruplex DNA assessed as change in melting temperature at 4 mol equiv in presence of 20 mM KCl buffer by circular dichroism spectroscopic analysis. In a few lines: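 CD melting as for other targets (20-100 °C, 1 °C/min, 10 µM folded G4, ligand 4 equiv), but in 5 mM potassium phosphate with 20 mM KCl; c-kit2 read at 264 nm as parallel G4. ΔTm from fitted Tm, duplicate average.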

The nature of assay [15]: Effect on synthetic telomere 23 parallel G-quadruplex DNA topology at 4 mol equiv by circular dichroism spectroscopic analysis. An outline of the steps:
as §2

For assay [16], the species on record is Homo sapiens. As to the kind of experiment: Binding affinity to human 5'-FAM/3'-TAMRA labeled duplex DNA T-loop assessed as increase in melting temperature by FRET assay. An outline of the steps: as §3
Assay [17] in a line: Binding affinity to 5'-FAM/3'-TAMRA labeled c-KIT2 G-quadruplex DNA (unknown origin) assessed as change in melting temperature at 4:1 ligand:DNA ratio in presence of 20 mM KCl buffer by FRET assay. In a few lines: (§4)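 FRET melting of FAM/TAMRA-labelled G4 oligos (400 nM, annealed 85 °C 10 min) with ligand at 4 equiv, same buffers as CD (20 mM KCl for c-kit2 and c-myc; 100 mM KCl for telomeric parallel form, annealed at high concentration). Excitation 450-495 nm, emission 515-545 nm, read every 0.5 °C over 30-100 °C; ΔTm by curve fit; duplicate runs averaged.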

Assay [18] in a line: Effect on preformed synthetic c-MYC parallel G-quadruplex DNA topology in tris buffer after 10 mins by circular dichroism titration method.
Assay [19] can be described thus: Induction of parallel G-quadruplex formation in synthetic unfolded c-KIT2 DNA assessed as increase in molar ellipticity after 10 mins in absence of metal cation by circular dichroism titration method. An outline of the steps:
(§5)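 CD titration without metal ions: unfolded oligonucleotide 12-15 µM in 50 mM Tris; ligand added in 0.5 equiv steps, spectrum recorded 10 min after each addition at 20 °C, 230-360 nm, 3 scans averaged.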

Assay [20] in a line: Binding affinity to synthetic c-KIT2 G-quadruplex DNA assessed as increase in thermal stability in presence of 20 mM KCl buffer by circular dichroism spectroscopic analysis. In a few lines: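 CD melting in 5 mM potassium phosphate, 20 mM KCl, 10 µM folded G4, heated 20-100 °C at 1 °C/min; ligand:DNA ratios 1:1, 2:1 and 4:1 compared; Tm from curve fit.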
A short description of assay [21]: Binding affinity to 5'-FAM/3'-TAMRA labeled c-MYC G-quadruplex DNA (unknown origin) assessed as change in melting temperature at 4:1 ligand:DNA ratio in presence of 20 mM KCl buffer by FRET assay. An outline of the steps: as §4
The nature of assay [22]: Induction of parallel G-quadruplex formation in synthetic unfolded c-KIT1 DNA assessed as increase in molar ellipticity after 10 mins by in absence of metal cation circular dichroism titration method. In a few lines: as §5
The nature of assay [23]: Induction of G-quadruplex formation in synthetic unfolded telomere 23 DNA assessed as increase in molar ellipticity after 10 mins in absence of metal cation by circular dichroism titration method. An outline of the steps: as §5
Assay [24] in a line: Binding affinity to human 5'-FAM/3'-TAMRA labeled telomere 21 parallel G-quadruplex DNA (unknown origin) assessed as change in melting temperature at 4:1 ligand:DNA ratio in presence of 100 mM KCl buffer by FRET assay. In a few lines: as §4

Active and inactive are the calls of the source. The rule behind the calls is not given here.

With `C(=N\Nc1ccccn1)/c1c(-c2ccccc2)nc2n1ccc1nc(-c3ccccc3)c(/C=N/Nc3ccccn3)n12`, the thermal shift (ΔTm) in [1] is 1.3 °C; in assay [3] it was -1 °C; in assay [10] it was 0.9 °C; in assay [11] it was 0.4 °C; in assay [12], -0.2 °C; in [13] it was -1.6 °C. In assay [14], the thermal shift (ΔTm) came out at 0 °C. For the same molecule, the outcome (in assay [2]; in assay [4]; in [5]; in the assay listed under Homo sapiens [6]; in assay [7]; in [8]) was inactive. In addition, the result in assay [9] and in [15] was inactive.
For `CN1C(=C2\C(=N\Nc3ccccn3)c3ccccc3N2C)/C(=N/Nc2ccccn2)c2ccccc21`, the ΔTm in [1] is 4 °C; in assay [3], -2.5 °C; in assay [10], -0.7 °C; in assay [11], 1.5 °C; in assay [12], 1.6 °C; in [13], -2 °C. The ΔTm in assay [14] came out at 2 °C. Besides, the outcome (in assay [2]; in [4]; in assay [5]; in the assay filed under Homo sapiens [6]; in [7]; in assay [8]) was inactive. For the same molecule, the outcome in assay [9] and in assay [15] was inactive.
Take `N=C(N)N/N=C/c1ccc2c(/C=N/NC(=N)N)c(Cl)n(-c3ccccc3)c2c1`: the ΔTm was more than 20 °C in [1]; 5.6 °C in [3]; more than 15 °C in assay [11]; more than 20 °C in [12]; 5.1 °C in [13]; more than 15 °C in assay [14]. Besides, the outcome in assay [2], in [4], in assay [5], in assay [7], in [8] and in assay [9] was inactive. Further, the outcome in assay [15] was inactive. The result in the assay filed under Homo sapiens [16] and in the assay listed under Homo sapiens [6] was Active.
Take `CN1C(=C2\C(=N\NC(=N)N)c3ccccc3N2C)/C(=N/NC(=N)N)c2ccccc21`: the thermal shift (ΔTm) in assay [1] was 7.7 °C; in [3] it was -0.5 °C; in assay [10] it was -0.8 °C; in [11], 0.9 °C; in assay [12], 11 °C; in [13], 0.2 °C. In [14], the ΔTm is 8.2 °C. Also, the result (in [2]; in assay [4]; in assay [5]; in the assay filed under Homo sapiens [6]; in [7]; in assay [8]) was inactive. In addition, the outcome in assay [9] and in assay [15] was inactive.
For the molecule `Cn1c(Cl)c(/C=N/NC(=N)N)c2ccc(/C=N/NC(=N)N)cc21`, the ΔTm in [1] is more than 20 °C; in assay [3], 6 °C; in [11], more than 15 °C; in [12] it was more than 20 °C; in [13], 5.8 °C; in assay [14], more than 20 °C. Also, the result in [2], in assay [4], in [5], in assay [7], in assay [8] and in [9] was inactive. Moreover, the outcome in assay [15] was inactive. Moreover, the outcome in the assay filed under Homo sapiens [16] and in the assay listed under Homo sapiens [6] was Active.
In the case of `Cn1c(Cl)c(/C=N/NC(=N)N)c2cc3c(/C=N/NC(=N)N)c(Cl)n(C)c3cc21`, the shift in melting temperature (ΔTm) in [1] was more than 20 °C; in assay [3] it was 3 °C; in assay [11], more than 15 °C; in assay [12] it was more than 20 °C; in assay [13], 1.3 °C; in [14], more than 15 °C. The result in assay [2], in assay [4], in [5], in assay [7], in assay [8] and in assay [9] was inactive. In [15], the result was inactive. Also, the result in the assay filed under Homo sapiens [16] and in the assay listed under Homo sapiens [6] was Active.
Turning to `N=C(N)N/N=C/c1c(-c2ccsc2)nc2n1ccc1nc(-c3ccsc3)c(/C=N/NC(=N)N)n12`, the ΔTm in [17] is more than 20 °C; in [1], more than 20 °C; in assay [3], -4.9 °C; in assay [21], more than 20 °C; in [10] it was 3.5 °C; in assay [11] it was more than 15 °C. For the same molecule, the shift in melting temperature (ΔTm) in assay [12] is more than 20 °C; in [13], -6.5 °C; in assay [24] it was more than 20 °C; in [14], more than 20 °C. Also, the outcome in assay [2], in assay [18], in assay [4], in assay [5], in [7] and in assay [8] was inactive. The outcome in assay [9], in [23] and in assay [15] was inactive. Further, the result (in assay [19]; in the assay filed under Homo sapiens [6]) was Active. The Activity result in [20] and in assay [22] was “Dose-dependent effect” each time.

As a reminder, the ΔTm is the change in melting temperature against a reference sample.

For the origin of these results see ChEMBL document CHEMBL3826876, “Toward the Development of Specific G-Quadruplex Binders: Synthesis, Biophysical, and Biological Studies of New Hydrazone Derivatives” (J Med Chem, 2016).
